Experiment [1] deals with Muscarinic acetylcholine receptor M3 (Homo sapiens, UniProt P20309). The experiment can be described thus: Binding affinity to human muscarinic M3 receptor.
The target in experiment [2] is T1, Muscarinic acetylcholine receptor M1 (Homo sapiens, UniProt P11229).
T1 sequence (P11229 whole entry): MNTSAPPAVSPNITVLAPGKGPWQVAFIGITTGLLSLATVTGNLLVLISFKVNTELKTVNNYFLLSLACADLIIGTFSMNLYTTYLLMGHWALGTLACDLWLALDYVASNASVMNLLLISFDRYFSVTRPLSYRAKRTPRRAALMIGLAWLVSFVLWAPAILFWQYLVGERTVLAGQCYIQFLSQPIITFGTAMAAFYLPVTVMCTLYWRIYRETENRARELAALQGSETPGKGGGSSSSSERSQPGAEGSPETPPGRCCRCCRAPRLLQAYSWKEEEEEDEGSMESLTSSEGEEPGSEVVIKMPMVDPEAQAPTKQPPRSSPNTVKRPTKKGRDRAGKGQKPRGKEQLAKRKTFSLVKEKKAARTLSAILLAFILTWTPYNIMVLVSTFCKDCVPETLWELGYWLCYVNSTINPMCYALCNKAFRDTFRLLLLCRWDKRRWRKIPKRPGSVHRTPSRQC
The experiment can be described thus: Binding affinity to human muscarinic M1 receptor.

For experiment [3], the target named is T2, C-X-C chemokine receptor type 3 (Homo sapiens, UniProt P49682).
T2 sequence (P49682 whole entry): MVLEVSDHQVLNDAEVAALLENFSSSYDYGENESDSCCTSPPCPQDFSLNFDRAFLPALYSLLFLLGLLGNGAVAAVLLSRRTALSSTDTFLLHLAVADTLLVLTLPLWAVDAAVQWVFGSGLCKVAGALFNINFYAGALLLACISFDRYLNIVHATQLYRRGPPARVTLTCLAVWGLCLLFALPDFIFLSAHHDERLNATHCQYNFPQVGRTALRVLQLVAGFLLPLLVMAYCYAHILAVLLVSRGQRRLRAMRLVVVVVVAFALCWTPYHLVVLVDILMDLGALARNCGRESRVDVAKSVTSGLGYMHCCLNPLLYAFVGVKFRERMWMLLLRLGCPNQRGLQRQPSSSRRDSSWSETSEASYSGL
The experiment in a line: Displacement of [125I]ITAC from CXCR3 in PHA/IL-2 activated human PBMC pretreated 30 mins before [125I]ITAC challenge after 1 hr by liquid scintillation counter. The essentials: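 Pre-incubated with compound for 30 min. 80 pM [125I]-ITAC (2000 Ci/mmol) added for 60 min at 4 °C. Harvested on polyethyleneimine-presoaked GF/B filters; radioactivity counted by liquid scintillation.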
Background: Displacement assays read how much labelled ligand stays bound in the presence of the test substance.

Experiment [4] deals with T3, Muscarinic acetylcholine receptor M2 (Homo sapiens, UniProt P08172).
T3 sequence (P08172 whole entry): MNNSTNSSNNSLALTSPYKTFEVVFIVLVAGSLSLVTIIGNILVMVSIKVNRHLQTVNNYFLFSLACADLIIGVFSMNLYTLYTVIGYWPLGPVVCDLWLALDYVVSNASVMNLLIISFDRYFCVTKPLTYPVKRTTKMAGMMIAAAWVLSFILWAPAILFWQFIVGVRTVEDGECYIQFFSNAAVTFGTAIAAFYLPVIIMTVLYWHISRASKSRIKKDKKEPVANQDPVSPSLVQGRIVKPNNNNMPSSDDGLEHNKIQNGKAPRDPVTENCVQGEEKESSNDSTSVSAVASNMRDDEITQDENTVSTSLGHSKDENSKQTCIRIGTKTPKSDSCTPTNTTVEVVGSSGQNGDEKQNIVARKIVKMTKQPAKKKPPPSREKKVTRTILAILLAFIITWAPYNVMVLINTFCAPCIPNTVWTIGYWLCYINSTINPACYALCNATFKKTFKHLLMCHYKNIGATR
The experiment can be described thus: Binding affinity to human muscarinic M2 receptor.

Experiment [5] concerns the target T2, C-X-C chemokine receptor type 3. The experiment in a line: Antagonist activity at human CXCR3 expressed in CHO cells assessed as inhibition of ITAC-stimulated [35S]GTPgammaS binding pretreated 30 mins before ITAC challenge. The experiment is classed as functional, cell-based. (In general: GTPγS is a poorly hydrolysed GTP analogue; its binding reports G protein activation.)

The test system of the next experiment is PBMC. The experiment can be described thus: Reduction of ITAC-induced migration in PHA/IL-2 activated human PBMC pretreated 10 mins before ITAC challenge after 3 hrs by fluorescent plate reader. It is filed as functional, cell-based. A digest of the protocol:
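Cells pre-incubated with compound for 10 min at 25 °C. 80,000 cells per well placed on the filter topside, in 6-fold replicates. Lower wells held 3 nM human ITAC. After 3 h at 37 °C, non-migrated cells were removed and migrated cells quantified by fluorescence plate reader.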

Experiment [6] has as its target Interleukin-8 receptors, CXCR1/CXCR2 (Homo sapiens) (UniProt P25025+P25024). The experiment in a line: Displacement of [125I]IL8 from human CXCR1/2 expressed in CHO cells at 10 uM. The experiment is classed as cell-based.
Experiment [7] deals with T4, C-C chemokine receptor type 4 (Homo sapiens) (UniProt P51679).
T4 sequence (whole entry): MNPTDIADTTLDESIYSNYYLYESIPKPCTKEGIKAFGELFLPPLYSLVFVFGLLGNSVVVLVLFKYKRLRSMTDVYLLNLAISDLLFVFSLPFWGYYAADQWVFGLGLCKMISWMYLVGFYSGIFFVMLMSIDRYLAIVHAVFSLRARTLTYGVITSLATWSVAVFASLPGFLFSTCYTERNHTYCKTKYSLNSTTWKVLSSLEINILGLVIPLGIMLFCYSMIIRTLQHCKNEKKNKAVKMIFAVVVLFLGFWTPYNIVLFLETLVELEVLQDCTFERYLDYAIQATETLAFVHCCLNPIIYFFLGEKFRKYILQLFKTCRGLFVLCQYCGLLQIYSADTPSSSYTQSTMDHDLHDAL
The experiment can be described thus: Displacement of [125I]TARC from human CCR4 expressed in CHO cells at 10 uM. It is filed as cell-based.

Experiment [8] deals with T5, CX3C chemokine receptor 1 (Homo sapiens) (UniProt P49238).
T5 sequence (whole entry): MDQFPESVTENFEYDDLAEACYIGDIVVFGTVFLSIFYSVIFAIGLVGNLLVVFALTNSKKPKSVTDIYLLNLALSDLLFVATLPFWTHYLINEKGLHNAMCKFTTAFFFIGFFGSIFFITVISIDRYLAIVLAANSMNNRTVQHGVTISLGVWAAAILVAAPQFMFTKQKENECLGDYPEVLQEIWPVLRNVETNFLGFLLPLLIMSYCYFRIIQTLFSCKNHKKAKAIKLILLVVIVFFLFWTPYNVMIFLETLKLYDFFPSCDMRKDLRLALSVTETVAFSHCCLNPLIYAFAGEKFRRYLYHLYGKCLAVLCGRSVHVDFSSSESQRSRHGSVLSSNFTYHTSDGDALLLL
The experiment can be described thus: Displacement of [125I]fractalkine from human […] expressed in CHO cells at 10 uM. It is filed as cell-based.

Experiment [9] deals with T6, C-C chemokine receptor type 1 (Homo sapiens) (UniProt P32246).
T6 sequence (whole entry): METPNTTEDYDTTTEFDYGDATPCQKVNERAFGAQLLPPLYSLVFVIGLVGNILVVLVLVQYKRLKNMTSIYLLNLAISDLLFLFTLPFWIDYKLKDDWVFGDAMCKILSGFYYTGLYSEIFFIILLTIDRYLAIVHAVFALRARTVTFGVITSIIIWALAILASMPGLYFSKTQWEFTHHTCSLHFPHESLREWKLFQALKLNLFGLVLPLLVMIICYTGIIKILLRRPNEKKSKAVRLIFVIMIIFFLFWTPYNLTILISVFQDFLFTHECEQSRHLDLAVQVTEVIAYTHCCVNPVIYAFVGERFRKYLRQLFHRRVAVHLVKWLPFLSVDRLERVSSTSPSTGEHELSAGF
The experiment in a line: Displacement of [125I]MIP1alpha from human CCR1 expressed in CHO cells at 10 uM. The experiment is classed as cell-based.

In experiment [10] the target is C-C chemokine receptor type 2 (Homo sapiens) (UniProt P41597). The experiment can be described thus: Displacement of [125I]MCP1 from human CCR2 expressed in CHO cells at 10 uM. It is filed as cell-based.

Each structure is given as a SMILES string. Some results are limits rather than exact numbers.

Muscarinic acetylcholine receptor M3, sequence (P20309 whole entry): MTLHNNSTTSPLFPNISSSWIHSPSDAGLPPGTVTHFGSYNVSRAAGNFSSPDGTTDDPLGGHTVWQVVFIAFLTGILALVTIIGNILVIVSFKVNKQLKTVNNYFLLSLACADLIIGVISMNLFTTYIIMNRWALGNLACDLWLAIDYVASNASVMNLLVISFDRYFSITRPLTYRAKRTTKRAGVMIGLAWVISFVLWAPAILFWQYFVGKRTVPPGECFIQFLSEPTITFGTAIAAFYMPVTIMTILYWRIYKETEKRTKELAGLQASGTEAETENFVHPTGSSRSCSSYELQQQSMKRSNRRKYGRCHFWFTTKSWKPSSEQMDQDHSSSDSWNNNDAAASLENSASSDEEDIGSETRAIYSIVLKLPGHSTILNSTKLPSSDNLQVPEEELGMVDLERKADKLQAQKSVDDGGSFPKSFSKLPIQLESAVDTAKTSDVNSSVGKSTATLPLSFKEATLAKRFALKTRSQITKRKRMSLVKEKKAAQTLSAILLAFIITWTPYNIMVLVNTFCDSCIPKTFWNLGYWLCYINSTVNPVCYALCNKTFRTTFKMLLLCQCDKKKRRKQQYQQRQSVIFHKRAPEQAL
C-C chemokine receptor type 2 (Homo sapiens), sequence (P41597 whole entry, looked up): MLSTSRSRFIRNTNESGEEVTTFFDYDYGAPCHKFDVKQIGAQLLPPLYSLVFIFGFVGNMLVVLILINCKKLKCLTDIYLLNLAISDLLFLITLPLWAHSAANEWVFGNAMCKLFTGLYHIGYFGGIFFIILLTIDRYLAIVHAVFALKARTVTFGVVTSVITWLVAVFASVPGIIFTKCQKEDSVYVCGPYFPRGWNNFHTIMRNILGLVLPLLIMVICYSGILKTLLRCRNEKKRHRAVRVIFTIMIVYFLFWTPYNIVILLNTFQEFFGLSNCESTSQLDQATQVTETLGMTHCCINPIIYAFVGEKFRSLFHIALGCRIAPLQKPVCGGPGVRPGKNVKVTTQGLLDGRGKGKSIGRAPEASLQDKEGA

By IC50 is commonly meant the midpoint of a concentration-inhibition curve. As for `O=C1CCC(c2ccccc2)(C2CCN(Cc3ccc(Br)cc3)CC2)C(=O)N1` (stereo in doubt; (-)-1a) [listing 1 of 2 here], the IC50 is > 10000 nM in [1]; 9600 nM in experiment [2]; 330 nM in [3]; > 10000 nM in [4]; 610 nM in experiment [5]; 690 nM in the experiment on PBMC.

The term inhibition denotes the percentage by which the read-out fell short of the control. Take `O=C1CCC(c2ccccc2)(C2CCN(Cc3ccc(Br)cc3)CC2)C(=O)N1` (stereo in doubt; (-)-1a) [listing 2 of 2 here]: the inhibition in experiment [6], in experiment [7], in experiment [8], in experiment [9] and in experiment [10] was < 25% in each case.

(Values after ChEMBL document CHEMBL1139391, “Synthesis and structure-activity relationship of benzetimide derivatives as human CXCR3 antagonists” (Bioorg Med Chem Lett, 2008).)
